Published values from different studies.
Compare with care: the assays were run in different laboratories.
Target: Serine/threonine-protein kinase 10 (STK10, Homo sapiens, UniProt O94804)

Cn1cncc1[C@@](O)(COc1ccc(C#N)cc1-c1ccc(OC(F)(F)F)cc1)c1ccc(C#N)cc1 — remaining binding (cell-free assay, competition with immobilised ligand; 1 µM): 100%
COc1ncccc1-c1cnn2ccc(N3CCN(C(=O)OC(C)C)CC3)nc12 — remaining binding (binding, competition with immobilised ligand; 1 µM): 63%
CC(C)(C)c1cc(C=C(C#N)C#N)cc(Br)c1O — remaining activity (enzyme activity, inhibitor; 0.5 µM): 95.4%
Cc1nn(C)cc1-c1nc2c(N3CCN(Cc4ccc(Cl)cc4)CC3)c(Cl)cnc2[nH]1 — remaining binding (binding, competition with immobilised ligand; 1 µM): 100%
Nc1ncc(-c2nc(N3CCOCC3)nc(N3CCOCC3)n2)c(C(F)F)n1 — remaining binding (binding, competition with immobilised ligand; 10 µM): 64%
COc1cc(Nc2ncc(F)c(Nc3ccc4c(n3)NC(=O)C(C)(C)O4)n2)cc(OC)c1OC — inhibition (binding; 10 µM): 100%
N#CC1(c2ccccn2)CCN(Cc2cc(C(=O)O)c(=O)n3ccccc23)CC1 — remaining binding (cell-free assay, competition with immobilised ligand; 1 µM): 100%
O=c1[nH]c2ccccc2n1C1CCN(Cc2ccc(-c3[nH]c4cc5ncnc5cc4nc3-c3ccccc3)cc2)CC1 — remaining signal (cell-free assay; 0.5 µM): 92.6%
